Bioassay records deposited in PubChem BioAssay by several laboratories.
MT stabilize HCS: stabilizes microtubules in HeLa cells | HeLa tubulin immunostaining HCS, 24 h; share of cells brighter than vehicle mean+2SD | % tubulin-high responders, % at 10 µM | actives 0.83% (n = 200,000) | AID 2205;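 active = plate Z-score above 3 for both tubulin-high and condensed-nucleus cell shares, with cell loss under 80%, at 10 µM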;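 note: anti alpha tubulin signal scored within the nucleus-defined area of each cell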
ABCB1 inh: inhibitors of human ABCB1 transporter, ABCG2 counter-screen | CCRF-Adr cells, JC-1 efflux, flow cytometry | inhibition, % at 6.6 µM | actives 0.067% (n = 190,000) | AID 1326; in the data active = inhibition above about 40%;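 note: 0% = vehicle and 100% = reference inhibitor; higher value means more JC-1 retained so stronger ABCB1 efflux block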
PKD1 kinase inh: blocks activity of human protein kinase D1. Q15139. PKD1 kinase fluorescence polarization assay. inhibition, % (concentration not given with the values). actives 0.056% (n = 200,000). AID 797; in the data active = inhibition above about 50%
bCat nuc transl: beta-catenin nuclear translocation modulation; nuclear translocation activity, % at 5 µM; actives 0.3% (n = 190,000); HeLa beta-catenin nuclear translocation, immunofluorescence imaging;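 active = nuclear translocation activity above 50% at 5 µM, with a well cell count of 50 or more; inconclusive = wells under 50 cells across six images, flagged as toxic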;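 note: per-cell ratio of nuclear to cytoplasmic median beta-catenin stain intensity; plate controls were DMSO negative control for no effect and GSK-3 inhibitor IX positive control for full effect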
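System: HeLa cells, endogenous beta-catenin; compound dosing: 5 µM primary single dose, 0.1% DMSO, 0.02–20 µM confirmation series; incubation: 24 h compound exposure at 37°C, 5% CO2; signal: beta-catenin immunofluorescence imaging with DAPI; evaluation: % activation, nuclear-to-cytoplasmic median beta-catenin signal ratio per cell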
ABCG2 block: blocks JC-1 efflux by human ABCG2 transporter. Q9UNQ0. IgMXP3 cells, flow cytometry. inhibition, % at 6.6 µM. actives 0.1% (n = 190,000). AID 1325;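 active = inhibition above 80%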;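 note: 0% = DMSO and 100% = nicardipine control wells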
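Test system: IgMXP3 (ABCG2) plus far-red-tagged CCRF-Adr (ABCB1) cells. Reagent: JC-1 dye as substrate. Timing: 10 min exposure at 25 °C with rotation, no wash. Measured by: flow cytometric JC-1 green MFI at 530 nm. Read-out: percent efflux inhibition, scaled nicardipine 100% to DMSO 0%. Control set: nicardipine and DMSO wells.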
Numbers without * were called inactive; u = inconclusive; x = no result shown; + = active, no number. The list is not random: actives were taken first. Their share in the collection is about 1%.

SMILES	MT stabilize HCS	ABCB1 inh	PKD1 kinase inh	bCat nuc transl	ABCG2 block
CCOC(=O)N1CCN(CC(=O)Nc2cc(OCC)ccc2OCC)CC1	2.4	1.0	-2.8	-1.2	29.5
COc1ccc(-c2csc(NC(=S)NC(=O)/C=C/c3ccco3)n2)cc1OC	2.5	0.0	-1.5	52.5*	-0.5
CCOc1cccc(C(=O)Nc2ccc(N(CC)CC)cc2)c1	21.4	1.8	-2.1	-1.3	46.5
COc1ccc(C(=O)N(Cc2ccco2)Cc2cc3cc(C)ccc3[nH]c2=O)cc1OC	2.0	x	0.0	x	x
CCC1CCCCN1CC(=O)Nc1cc(C)nn1-c1nc(C)cc(C)n1 (configuration not stated)	52.8*	6.6	-0.1	1.2	25.9
Cc1noc(C)c1C(=O)NC(C)c1ccc(Cl)cc1Cl (configuration not stated)	1.3	-2.1	6.1	-2.4	-1.2
N#CC1=C(SCC(=O)c2ccc(Br)cc2)NC2=C(C(=O)CCC2)C1c1ccco1 (configuration not stated)	31.7*	0.7	-0.6	46.7	2.0
COc1cccc2sc(Nc3nc(-c4ccncc4)cs3)nc12	22.5*	1.5	3.2	54.7*	0.3
COc1ccc(-c2cc(-c3cccs3)c(C#N)c(SCC(=O)NCc3ccco3)n2)cc1	20.3*	0.5	-3.0	93.9*	1.2
COc1c(C)cc(C(=O)C2CCCN(C(=O)CCc3scnc3C)C2)cc1C (configuration not stated)	4.1	3.2	1.7	1.0	0.0
O=C(Nc1ccccc1)N1CCc2c([nH]c3ccccc23)C1C(F)(F)F (configuration not stated)	x	x	x	-1.7	x
Cc1nnsc1SCCNC(=O)c1ccc(F)cc1	0.6	0.4	10.3	1.6	2.2
O=C(Nc1cccc(Cl)c1N1CCCCC1)c1ccc2c(c1)OCCO2	3.1	0.5	11.8	x	3.4
COc1cc(C(=O)O)ccc1OCc1c(C)noc1C	1.3	-0.1	4.7	1.6	-0.4
COc1ccc(/C=N/NC(=O)c2nc(-c3ccccc3)cc(-c3ccccc3)n2)cc1OC	3.8	22.0	3.0	3.8	31.1
Cc1ccc(NC(=O)/C=C/c2ccco2)nc1	3.6	0.1	-11.5	146.2*	6.4
Cc1sc2c(c1C)c(=O)n(-c1ccc(Cl)cc1)c(=O)n2Cc1cc(=O)n2ccccc2n1	2.6	4.8	2.2	-1.4	4.4
CCCC(=O)Nc1nc2ccc(NC(=O)c3ccccc3F)cc2s1	34.1*	-0.2	-0.3	6.4	-0.8
COC(=O)c1ccc(/C=N/NC(=O)c2ccccc2Cl)cc1	2.5	2.2	0.6	-1.9	5.3
CCOC(=O)c1ccccc1NC(=O)CN(c1ccccc1OCC)S(C)(=O)=O	5.7	2.3	-13.5	0.9	4.0
N#CC1=C(N)Oc2cc(N)ccc2C1c1ccc(F)cc1 (configuration not stated)	29.8	-4.1	-5.0	1.2	-6.5
Cc1ccc(C)c(NC(=O)c2cccc(Oc3ccc([N+](=O)[O-])cc3Cl)c2)c1	8.1	2.4	4.4	62.3*	48.2
COc1ccc(C(=O)Nc2cccc(OC(=O)c3ccc(C)c(C)c3)c2)cc1	21.6*	1.1	-12.4	-0.3	5.5
COC(=O)c1ccc(Oc2cc(C)nc(SC)n2)cc1	50.9*	0.0	-0.3	7.5	1.2
COc1ccc2nc(SCC(=O)N3CC(=O)Nc4ccccc43)c(C#N)cc2c1	26.8*	1.6	1.5	x	5.4
SMILES	MT stabilize HCS	ABCB1 inh	PKD1 kinase inh	bCat nuc transl	ABCG2 block
O=C(/C=C/c1ccco1)N1CCN(c2ncccn2)CC1	9.8*	0.0	-0.6	x	-0.5
Cc1cc(Nc2nc3ccccc3nc2Cl)n(-c2ccccc2C)n1	13.2*	1.5	-3.5	1.0	41.1
Cc1cc(C)c(CSc2ncnc3nc[nH]c23)c(C)c1	2.3	0.3	-2.3	56.1*	1.2
CCOC(=O)c1[nH]c2ccc(OC)cc2c1NC(=S)N1CCN(c2ccccc2OC)CC1	20.1*	-0.1	-10.9	1.9	-0.3
CCOC(=O)C1=C(C)NC(=O)NC1c1ccc2c(c1)OCCO2 (configuration not stated)	4.5	0.6	-3.3	-4.6	2.8
O=C(OCCN1C(=O)c2cccc3c(N4CCOCC4)ccc(c23)C1=O)c1ccccc1Cl	14.0*	1.8	-10.1	x	-9.2
CCOc1cc(N2CCOCC2)c(OCC)cc1NC(=O)CCS(=O)(=O)c1ccc(Cl)cc1	2.8	1.4	0.7	-4.3	4.1
COC(=O)c1ccccc1NC(=O)c1cnn2cccnc12	2.9	0.4	-3.0	-3.2	6.3
